Molecules are shown by their SMILES. pIC50, pKi: −log10 of the molar value. *1 amine or outer side, *2 acyl side, *3 side chain or, on linkers, in order; H or OH if unused. Where a SMILES comes first, the peptide text is derived from it. [ ]: non-standard residue; d: D form. The star is where a group is joined. ξ: configuration not given here. NH(β-D-Glc) = OC[C@H]1O[C@@H](N*)[C@H](O)[C@@H](O)[C@@H]1O; X1 = NC(=O)[C@H]1O[C@@H](N*)[C@H](O)[C@@H](O)[C@@H]1O; ξGly(nC16H33) = CCCCCCCCCCCCCCCCC(N)C(=O)O; Dmt = Cc1cc(O)cc(C)c1C[C@H](N)C(=O)O; ξGly(decyl) = CCCCCCCCCCC(N)C(=O)O; Suc = O=C(CCC(=O)[*:2])[*:1]; ξAoc(2) = CCCCCCC(N)C(=O)O

The source of these data is ChEMBL document CHEMBL1150362, “Synthesis and in vitro evaluation of a library of modified endomorphin 1 peptides” (Bioorg Med Chem, 2008).

Series [1] can be described thus: (§1) Metabolic stability assessed as half life in human Caco-2 cell homogenate. It counts as ADME, Colon. Particulars: Caco-2 cell homogenate.
Series [2] addresses T1, Mu-type opioid receptor (Homo sapiens, UniProt P35372). In words: Displacement of [3H]DAMGO from mu opioid receptor in human SHSY5Y cells. It counts as cell-based, SH-SY5Y. Put shortly:
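Intact SH-SY5Y cells in 24-well plates were pre-incubated in binding buffer (50 mM Tris pH 7.4, 2% BSA). Incubated with 100 pM [3H]DAMGO plus unlabelled competitor (7 concentrations, 10 pM-1 μM) for 60 min at 37°C. Nonspecific binding defined with 1 μM DAMGO. Cells washed, dissolved in 1 M NaOH and counted by scintillation. Triplicates on at least three plates; Ki from one-site competition fits.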

Series [3] deals with T1, Mu-type opioid receptor. The experiment in a line: Agonist activity at mu opioid receptor in human SHSY5Y cells assessed as inhibition of forskolin-stimulated cAMP production at 100 nM. Also on record: scale not given: the % may be the effect or the level left. It counts as functional, cell-based. Particulars: SH-SY5Y. The gist of the method: (§2)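 SH-SY5Y cells (endogenous mu and delta opioid receptors, passages 10-20) grown in 96-well plates to 80% confluence. Peptides applied in DMEM with 30 μM forskolin for 30 min at 37°C. Lysed cells read by cAMP enzyme immunoassay (TMB, 450 nm) against a 0-3.2 pmol standard curve, expressed relative to the maximal forskolin response. Three experiments in triplicate; IC50 from concentration-response curves.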

For another series, the species on record is Rattus norvegicus. The experiment in a line: Selectivity for rat mu opioid receptor over rat delta opioid receptor. The gist of the method: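 Ratio Kiδ/Kiμ, with both Ki values from competitive displacement binding on prepared rat brain P2 synaptosome membranes. The μ site was labelled with [3H]DAMGO. Ki values are given as mean ± SE, n = 3-4.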
Series [4] deals with T1, Mu-type opioid receptor. In words: Agonist activity at mu opioid receptor in human SHSY5Y cells assessed as inhibition of forskolin-stimulated cAMP production. It counts as functional, cell-based, SH-SY5Y. The gist of the method:
as §2

In series [5] the target is Mu-type opioid receptor (Rattus norvegicus, UniProt P33535). In words: Displacement of [3H]DAMGO from mu opioid receptor in rat brain membrane. The format is cell membranes.
A short description of series [6]: (§3) Apparent permeability from apical to basolateral side of the human Caco-2 membrane. It counts as ADME, cell-based.
Series [7] concerns the target Delta-type opioid receptor (Rattus norvegicus, UniProt P33533). In words: Displacement of […] from delta opioid receptor in rat brain membrane. The format is cell membranes.
Series [8] concerns Caco-2. The description is as §1. It counts as ADME, Colon. Particulars: Caco-2.
Series [9] has as its system Caco-2. Described as §3. The format is ADME, cell-based.

Sequence of Delta-type opioid receptor (P33533 whole entry): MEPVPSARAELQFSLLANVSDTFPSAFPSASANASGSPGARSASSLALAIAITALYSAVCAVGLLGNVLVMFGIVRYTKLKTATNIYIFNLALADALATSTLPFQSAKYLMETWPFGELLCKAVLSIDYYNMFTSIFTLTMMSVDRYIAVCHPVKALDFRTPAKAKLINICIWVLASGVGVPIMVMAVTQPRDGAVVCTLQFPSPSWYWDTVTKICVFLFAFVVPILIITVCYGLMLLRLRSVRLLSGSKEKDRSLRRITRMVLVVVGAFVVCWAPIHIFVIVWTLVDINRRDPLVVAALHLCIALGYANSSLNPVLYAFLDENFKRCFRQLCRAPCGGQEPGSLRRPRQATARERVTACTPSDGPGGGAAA
T1 sequence (P35372 whole entry): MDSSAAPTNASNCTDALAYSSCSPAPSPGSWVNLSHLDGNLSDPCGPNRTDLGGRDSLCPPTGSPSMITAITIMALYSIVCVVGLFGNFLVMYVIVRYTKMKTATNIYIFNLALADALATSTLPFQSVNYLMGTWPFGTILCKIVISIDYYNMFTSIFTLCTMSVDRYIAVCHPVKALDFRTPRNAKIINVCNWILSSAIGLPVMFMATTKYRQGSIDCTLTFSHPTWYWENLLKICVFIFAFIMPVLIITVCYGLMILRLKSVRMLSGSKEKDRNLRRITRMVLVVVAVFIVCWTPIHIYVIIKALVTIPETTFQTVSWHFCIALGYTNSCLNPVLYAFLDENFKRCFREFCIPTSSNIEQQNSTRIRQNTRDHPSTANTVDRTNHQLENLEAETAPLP
Sequence of Mu-type opioid receptor (Rattus norvegicus, UniProt P33535) (P33535 whole entry): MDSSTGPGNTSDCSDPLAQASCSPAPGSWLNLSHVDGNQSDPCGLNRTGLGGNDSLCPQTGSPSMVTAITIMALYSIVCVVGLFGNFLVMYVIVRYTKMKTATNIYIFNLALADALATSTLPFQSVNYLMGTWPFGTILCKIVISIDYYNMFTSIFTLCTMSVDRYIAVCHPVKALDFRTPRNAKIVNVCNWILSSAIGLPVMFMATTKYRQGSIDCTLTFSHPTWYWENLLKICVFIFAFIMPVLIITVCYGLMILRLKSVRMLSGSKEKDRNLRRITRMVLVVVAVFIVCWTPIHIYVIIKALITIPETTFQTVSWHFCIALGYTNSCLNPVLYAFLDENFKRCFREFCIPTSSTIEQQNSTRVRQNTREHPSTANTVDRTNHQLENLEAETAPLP

Consider `NC(=O)[C@H]1O[C@@H](NC(=O)[C@H](Cc2ccccc2)NC(=O)[C@H](Cc2c[nH]c3ccccc23)NC(=O)[C@@H]2CCCN2C(=O)[C@@H](N)Cc2ccc(O)cc2)[C@H](O)[C@@H](O)[C@@H]1O`, for which the half-life in [1] came to 4.3 min. Besides, on Mu-type opioid receptor [2], the pKi was 6.82. The Activity on Mu-type opioid receptor [3] came out at 31.5%.

Regarding `CCCCCCC(N)C(=O)N[C@@H](Cc1ccc(O)cc1)C(=O)N1CCC[C@H]1C(=O)N[C@@H](Cc1c[nH]c2ccccc12)C(=O)N[C@@H](Cc1ccccc1)C(N)=O` (stereo partly drawn), in the series listed under Rattus norvegicus, the Ratio Ki turned out to be 614. Also, the half-life in series [1] was 23.2 min. Further, the pIC50 on Mu-type opioid receptor [4] was 7.58. In addition, the pKi on Mu-type opioid receptor [2] is 8.67; on Mu-type opioid receptor [5] it was 8.54; in [7], 5.75. For the same molecule, the Activity at Mu-type opioid receptor [3] turned out to be 65.4%. In series [6], the Papp A→B was found to be 3.54 ×10⁻⁶ cm/s.

`NC(=O)[C@H](Cc1ccccc1)NC(=O)[C@H](Cc1c[nH]c2ccccc12)NC(=O)[C@@H]1CCCN1C(=O)[C@H](Cc1ccc(O)cc1)NC(=O)CCC(=O)N[C@@H]1O[C@H](CO)[C@@H](O)[C@H](O)[C@H]1O`: the Ratio Ki in the series filed under Rattus norvegicus came to 55. Moreover, the half-life in series [1] was 38 min. Further, the pKi on Mu-type opioid receptor [2] was 6.94; at Mu-type opioid receptor [5], 6.94; in [7], 5.20. Further, the Papp A→B in series [6] amounted to 0.545 ×10⁻⁶ cm/s.

As to `CCCCCC[C@H](N)C(=O)N[C@@H](Cc1ccc(O)cc1)C(=O)N1CCC[C@H]1C(=O)N[C@@H](Cc1c[nH]c2ccccc12)C(=O)N[C@@H](Cc1ccccc1)C(N)=O`, in series [1], the half-life came out at 23.8 min. For the same molecule, at Mu-type opioid receptor [2], the negative logarithm of the Ki (pKi) is 8.52.

Regarding `CCCCCC[C@@H](N)C(=O)N[C@@H](Cc1ccc(O)cc1)C(=O)N1CCC[C@H]1C(=O)N[C@@H](Cc1c[nH]c2ccccc12)C(=O)N[C@@H](Cc1ccccc1)C(N)=O`, in [1], the half-life stood at 23.8 min. Further, the pKi on Mu-type opioid receptor [2] is 8.53.

`CCCCCCC(NC(=O)[C@H](Cc1ccccc1)NC(=O)[C@H](Cc1c[nH]c2ccccc12)NC(=O)[C@@H]1CCCN1C(=O)[C@@H](N)Cc1ccc(O)cc1)C(N)=O` (stereo partly drawn) (H-YPWF[ξAoc(2)]-NH2): the half-life in series [1] came out at 3.5 min. This molecule gave a pKi at Mu-type opioid receptor [2] of 6.92. Further, the Activity on Mu-type opioid receptor [3] worked out at 15.9%. Also, the apical-to-basolateral permeability (Papp A→B) in [6] is 0.823 ×10⁻⁶ cm/s.

`CCCCCCCCCCC(NC(=O)[C@H](Cc1ccccc1)NC(=O)[C@H](Cc1c[nH]c2ccccc12)NC(=O)[C@@H]1CCCN1C(=O)[C@@H](N)Cc1ccc(O)cc1)C(N)=O` (stereo partly drawn) (H-YPWF[ξGly(decyl)]-NH2): in [6], the apparent permeability from apical to basolateral (Papp A→B) was 0.416 ×10⁻⁶ cm/s.

`CCCCCCC(N)C(=O)N[C@@H](Cc1ccc(O)cc1)C(=O)N1CCC[C@H]1C(=O)N[C@@H](Cc1c[nH]c2ccccc12)C(=O)N[C@@H](Cc1ccccc1)C(=O)N[C@@H]1O[C@H](C(N)=O)[C@@H](O)[C@H](O)[C@H]1O` (stereo partly drawn) (H-[ξAoc(2)]YPWF-X1): the half-life in series [1] was found to be 75 min. Besides, the pKi at Mu-type opioid receptor [2] was 6.83. Further, the Activity on Mu-type opioid receptor [3] worked out at 36.2%. In addition, the apical-to-basolateral permeability (Papp A→B) in series [6] came out at 1.62 ×10⁻⁶ cm/s.

As for `CCCCCCC(N)C(=O)N[C@@H](Cc1c(C)cc(O)cc1C)C(=O)N1CCC[C@H]1C(=O)N[C@@H](Cc1c[nH]c2ccccc12)C(=O)N[C@@H](Cc1ccccc1)C(N)=O` (stereo partly drawn) (H-[ξAoc(2)][Dmt]PWF-NH2), the pIC50 on Mu-type opioid receptor [4] is 9.49. Further, the pKi at Mu-type opioid receptor [2] is 10.09. Moreover, at Mu-type opioid receptor [3], the Activity was determined as 84.3%.

With `CCCCCCCCCCC(N)C(=O)N[C@@H](Cc1ccc(O)cc1)C(=O)N1CCC[C@H]1C(=O)N[C@@H](Cc1c[nH]c2ccccc12)C(=O)N[C@@H](Cc1ccccc1)C(N)=O` (stereo partly drawn) (H-[ξGly(decyl)]YPWF-NH2), the Ratio Ki in the series filed under Rattus norvegicus worked out at 56. The pKi on Mu-type opioid receptor [2] is 7.81; at Mu-type opioid receptor [5], 7.83; in series [7], 6.08. Moreover, the Activity on Mu-type opioid receptor [3] amounted to 55.4%. In addition, in series [6], the Papp A→B was determined as 1.24 ×10⁻⁶ cm/s.

Take `CCCCCCCCCCCCCCCCC(N)C(=O)N[C@@H](Cc1ccc(O)cc1)C(=O)N1CCC[C@H]1C(=O)N[C@@H](Cc1c[nH]c2ccccc12)C(=O)N[C@@H](Cc1ccccc1)C(N)=O` (stereo partly drawn) (H-[ξGly(nC16H33)]YPWF-NH2): the Activity on Mu-type opioid receptor [3] was found to be 48.4%.

With `Cc1cc(O)cc(C)c1C[C@H](N)C(=O)N1CCC[C@H]1C(=O)N[C@@H](Cc1c[nH]c2ccccc12)C(=O)N[C@@H](Cc1ccccc1)C(N)=O` (stereo in doubt), the t1/2 with Caco-2 [8] stood at 5 min. Besides, the Papp with Caco-2 [9] is listed as 0.196 ×10⁻⁷ cm/s.

With `Cc1cc(O)cc(C)c1C[C@H](N)C(=O)N1CCC[C@H]1C(=O)N[C@@H](Cc1c[nH]c2ccccc12)C(=O)N[C@@H](Cc1ccccc1)C(N)=O` (stereo in doubt; 13) [listing 1 of 2 here], the t1/2 with Caco-2 [8] is 13.5 min. Moreover, on Mu-type opioid receptor [4], the negative-log IC50 (pIC50) is 9.37. Further, the pKi on Mu-type opioid receptor [2] was 10.23; on Mu-type opioid receptor [5] it was 10.17; in series [7], 8.30. For the same molecule, in the series with Caco-2 [9], the Papp is recorded as 5.04 ×10⁻⁷ cm/s.

Consider `Cc1cc(O)cc(C)c1C[C@H](N)C(=O)N1CCC[C@H]1C(=O)N[C@@H](Cc1c[nH]c2ccccc12)C(=O)N[C@@H](Cc1ccccc1)C(N)=O` (stereo in doubt; 13) [listing 2 of 2 here], for which the Ratio Ki in the series filed under Rattus norvegicus is 75.

As to `CCCCCCC(NC(=O)[C@H](Cc1ccccc1)NC(=O)[C@H](Cc1c[nH]c2ccccc12)NC(=O)[C@@H]1CCCN1C(=O)[C@H](Cc1ccc(O)cc1)NC(=O)CCC(=O)N[C@@H]1O[C@H](CO)[C@@H](O)[C@H](O)[C@H]1O)C(N)=O` (stereo partly drawn) ({NH(β-D-Glc)-Suc}-YPWF[ξAoc(2)]-NH2), in series [1], the half-life turned out to be 33 min. Further, the pKi at Mu-type opioid receptor [2] was 6.58. The Papp A→B in series [6] worked out at 1.14 ×10⁻⁶ cm/s.

For `NC(=O)[C@H](Cc1ccccc1)NC(=O)[C@H](Cc1c[nH]c2ccccc12)NC(=O)[C@@H]1CCCN1C(=O)[C@@H](N)Cc1ccc(O)cc1` [ENDOMORPHIN-1], the apparent permeability from apical to basolateral (Papp A→B) in [6] was 0.447 ×10⁻⁶ cm/s.
